According to ChEMBL document CHEMBL1122780, “Trequinsin, a potent new antihypertensive vasodilator in the series of 2-(arylimino)-3-alkyl-9,10-dimethoxy-3,4,6,7-tetrahydro-2H-py rim ido [6,1-a]isoquinolin-4-ones” (J Med Chem, 1984):

What was measured:
Rattus norvegicus [1] = test: Difference in systolic blood pressure of SH rats observed prior to the first application and 2 hr after the fifth application at the oral dose of 25 mg/kg was expressed as Delta BP; assay type: functional, Artery
In short: (§1)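 Male spontaneously hypertensive rats (Wistar–Okamoto, 250–300 g, 12–16 weeks), conscious. Dosed orally once daily for 5 days in 0.9% NaCl or 0.5% carboxymethylcellulose (10 mL/kg); vehicle control group. Rats warmed at 37–38 °C for 10 min, then systolic pressure taken by tail-cuff (piezoelectric pulse detection). ΔBP = pre-first-dose minus 2 h after fifth dose; mean ± SEM, six animals.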

Felis catus [2] = test: Dose estimated to produce 25 mm Hg fall in mean systemic blood pressure of anesthetized cat at 10 min after administration; assay type: functional
Rattus norvegicus [3] = test: Difference in systolic blood pressure of SH rats observed prior to the first application and 2 hr after the fifth application at the oral dose of 5 mg/kg was expressed as Delta BP; assay type: functional, Artery; in short: as §1
Rattus norvegicus [4] = test: Difference in systolic blood pressure of SH rats observed prior to the first application and 2 hr after the fifth application at the oral dose of 10 mg/kg was expressed as Delta BP; assay type: functional, Artery; in short: as §1
Felis catus [5] = test: Blood pressure lowering activity in anesthetized cats after intravenous administration of […] of compound; assay type: functional
[6] = Compound was tested for toxicity in mice after intraperitoneal administration; assay type: organism-based; settings: mouse, in vivo, ip
In short: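 Mice (18–22 g), either sex. Compound dissolved in distilled water or suspended in 0.5% (carboxymethyl)cellulose and given ip at 10, 30, 100, 300 and 1000 mg/kg, 1 mL/100 g body weight. Animals observed for 48 h; approximate LD50 calculated by the Campbell and Richter method.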

Rattus norvegicus [7] = test: Delta BP refers to difference in systolic blood pressure of SH rats observed prior to the first application and 2 hr after the fifth application at the oral dose of 3 mg/kg; assay type: functional, Artery; in short: as §1

Compound | ED25 (Felis catus [2]) | further results
COc1cc2c(cc1OC)-c1cc(=Nc3c(Cl)cc(Cl)cc3Cl)n(C)c(=O)n1CC2 | 3 mg/kg | Delta blood pressure (Rattus norvegicus [1]): -21 mmHg
COc1cc2c(cc1OC)-c1cc(Nc3ccc(O)cc3)nc(=O)n1CC2 | 10 mg/kg | –
COc1cc2c(cc1OC)-c1cc(Nc3ccc(Cl)cc3Cl)nc(=O)n1CC2 | 1 mg/kg | Delta blood pressure (Rattus norvegicus [1]): 0 mmHg
COc1cc(Nc2cc3n(c(=O)n2)CCc2cc(OC)c(OC)cc2-3)cc(OC)c1.Cl | 3.4 mg/kg | –
COc1cc2c(cc1OC)-c1cc(N(c3c(C)cc(C)cc3C)C(C)C)nc(=O)n1CC2 | 0.5 mg/kg | Delta blood pressure (Rattus norvegicus [3]): -37 mmHg
COc1cc2c(cc1OC)-c1cc(Nc3ccc(C)c(C)c3)nc(=O)n1CC2 | 10 mg/kg | –
COc1cc2c(cc1OC)-c1cc(Nc3cc(C)cc(C)c3)nc(=O)n1CC2 | 3 mg/kg | –
COc1cc2c(cc1OC)-c1cc(=Nc3c(F)cccc3F)n(C)c(=O)n1CC2 | 0.5 mg/kg | Delta blood pressure (Rattus norvegicus [4]): 0 mmHg
CCOc1ccccc1Nc1cc2n(c(=O)n1)CCc1cc(OC)c(OC)cc1-2.Cl | 1.2 mg/kg | Delta blood pressure (Rattus norvegicus [1]): -27 mmHg
COc1cc2c(cc1OC)-c1cc(Nc3c(C)cccc3C(C)(C)C)nc(=O)n1CC2.Cl | 1.8 mg/kg | Delta blood pressure (Rattus norvegicus [1]): 0 mmHg
CCOc1ccc(Nc2cc3n(c(=O)n2)CCc2cc(OC)c(OC)cc2-3)cc1.Cl | 50 mg/kg | –
CCn1c(=Nc2c(C)cc(C)cc2C)cc2n(c1=O)CCc1cc(OC)c(OC)cc1-2.Cl | 0.1 mg/kg | Delta blood pressure (Rattus norvegicus [3]): -20 mmHg; ED25 (Felis catus [5]): 0.025 mg/kg; LD50 [6]: 65 mg/kg
COc1cc2c(cc1OC)-c1cc(Nc3ccc(C)c(N)c3)nc(=O)n1CC2 | 2.4 mg/kg | –
CCCCN(c1cc2n(c(=O)n1)CCc1cc(OC)c(OC)cc1-2)c1c(C)cc(C)cc1C | 0.08 mg/kg | –
COc1cc2c(cc1OC)-c1cc(=Nc3c(F)cccc3F)n(CP(C)(C)=O)c(=O)n1CC2.Cl | 0.4 mg/kg | Delta blood pressure (Rattus norvegicus [1]): 0 mmHg
N/N=c1\[nH][nH]/c(=N\N)c2ccccc12 [DIHYDRALAZINE] | 1 mg/kg | Delta blood pressure (Rattus norvegicus [3]): -60 mmHg
COc1cc2c(cc1OC)-c1cc(Nc3ccc(Cl)cc3)nc(=O)n1CC2 | 50 mg/kg | –
COc1cc2c(cc1OC)-c1cc(Nc3cccc(C(F)(F)F)c3)nc(=O)n1CC2 | 2 mg/kg | –
COc1cc2c(cc1OC)-c1cc(Nc3ccc(C)c(Cl)c3Cl)nc(=O)n1CC2.Cl | 5 mg/kg | Delta blood pressure (Rattus norvegicus [1]): -19 mmHg
Nc1cc(N2CCCCC2)nc(N)[n+]1[O-] [MINOXIDIL] | 1.2 mg/kg | Delta blood pressure (Rattus norvegicus [3]): -51.2 mmHg
COc1cc2c(cc1OC)-c1cc(=Nc3ccc(C)cc3C)n(C)c(=O)n1CC2.Cl | 10 mg/kg | –
COc1cc2c(cc1OC)-c1cc(Nc3c(C)cccc3C(C)C)nc(=O)n1CC2.Cl | 2.2 mg/kg | –

Compound | ED25 (Felis catus [2]) | further results
COc1cc2c(cc1OC)-c1cc(=Nc3c(C)cccc3C)n(C)c(=O)n1CC2 | 3.5 mg/kg | –
COc1cc2c(cc1OC)-c1cc(=Nc3c(C)cccc3C(C)C)n(C)c(=O)n1CC2.Cl | 1 mg/kg | Delta blood pressure (Rattus norvegicus [3]): 0 mmHg
COc1cc2c(cc1OC)-c1cc(Nc3c(Cl)cccc3Cl)nc(=O)n1CC2 | 2 mg/kg | –
COc1cc2c(cc1OC)-c1cc(Nc3c(Cl)cc(Cl)cc3Cl)nc(=O)n1CC2.Cl | 0.5 mg/kg | –
COc1cc2c(cc1OC)-c1cc(N(CP(C)(C)=O)c3c(F)cccc3F)nc(=O)n1CC2 | 2.4 mg/kg | Delta blood pressure (Rattus norvegicus [1]): 0 mmHg
COc1cc2c(cc1OC)-c1cc(Nc3ccccc3C(=O)O)nc(=O)n1CC2 | 50 mg/kg | –
CCc1cccc(C(C)C)c1Nc1cc2n(c(=O)n1)CCc1cc(OC)c(OC)cc1-2.Cl | 3 mg/kg | –
COc1cc2c(cc1OC)-c1cc(Nc3ccccc3Cl)nc(=O)n1CC2.Cl | 1.4 mg/kg | Delta blood pressure (Rattus norvegicus [1]): 0 mmHg
COc1cc2c(cc1OC)-c1cc(Nc3cc(OC)c(OC)c(OC)c3)nc(=O)n1CC2.Cl | 0.8 mg/kg | –
COc1cc2c(cc1OC)-c1cc(N(C)c3c(C)cc(C)cc3C)nc(=O)n1CC2.Cl | 0.03 mg/kg | Delta blood pressure (Rattus norvegicus [3]): -45 mmHg; ED25 (Felis catus [5]): 0.03 mg/kg; LD50 [6]: 27 mg/kg
CCc1cccc(C(C)CC)c1N=c1cc2n(c(=O)n1C)CCc1cc(OC)c(OC)cc1-2.Cl (centres undefined) | 3.5 mg/kg | Delta blood pressure (Rattus norvegicus [1]): -20 mmHg
CCc1ccccc1Nc1cc2n(c(=O)n1)CCc1cc(OC)c(OC)cc1-2 | 10 mg/kg | –
COc1cc2c(cc1OC)-c1cc(N(C(C)=O)c3c(C)cc(C)cc3C)nc(=O)n1CC2 | 0.25 mg/kg | Delta blood pressure (Rattus norvegicus [4]): -24 mmHg; ED25 (Felis catus [5]): 0.25 mg/kg; LD50 [6]: 825 mg/kg
COc1cc2c(cc1OC)-c1cc(=Nc3c(C)cc(C)cc3C)n(CP(C)(C)=O)c(=O)n1CC2.Cl | 0.1 mg/kg | Delta blood pressure (Rattus norvegicus [3]): -33 mmHg; ED25 (Felis catus [5]): 0.5 mg/kg; LD50 [6]: 65 mg/kg
COc1cc2c(cc1OC)-c1cc(Nc3c(C)cc(C)cc3C)nc(=O)n1CC2.Cl | 0.2 mg/kg | Delta blood pressure (Rattus norvegicus [3]): -37 mmHg; ED25 (Felis catus [5]): 0.2 mg/kg; LD50 [6]: 82.5 mg/kg
COc1cc2c(cc1OC)-c1cc(Nc3ccc(C)cc3C)nc(=O)n1CC2 | 1 mg/kg | Delta blood pressure (Rattus norvegicus [1]): -41 mmHg
COc1cc2c(cc1OC)-c1cc(Nc3c(C)cccc3C)nc(=O)n1CC2 | 0.1 mg/kg | Delta blood pressure (Rattus norvegicus [3]): -27 mmHg
COc1cc2c(cc1OC)-c1cc(Nc3c(F)cccc3F)nc(=O)n1CC2 | 3.5 mg/kg | Delta blood pressure (Rattus norvegicus [1]): 0 mmHg
COc1cc2c(cc1OC)-c1cc(=Nc3c(C)cc(C)cc3C)n(C(C)C)c(=O)n1CC2 | 0.1 mg/kg | Delta blood pressure (Rattus norvegicus [4]): -34 mmHg
CCN(c1cc2n(c(=O)n1)CCc1cc(OC)c(OC)cc1-2)c1c(C)cc(C)cc1C | 0.025 mg/kg | Delta blood pressure (Rattus norvegicus [7]): -13 mmHg; ED25 (Felis catus [5]): 0.1 mg/kg; LD50 [6]: 65 mg/kg
COc1ccc(OC)c(Nc2cc3n(c(=O)n2)CCc2cc(OC)c(OC)cc2-3)c1 | 50 mg/kg | –
